Results gathered from unrelated publications.
Lines come from different studies, so protocols differ.
Mode: inhibitor
CDK7: Cyclin-dependent kinase 7 (CDK7, Homo sapiens, UniProt P50613)
CDK7 with cyclin H: Cyclin-dependent kinase 7, with cyclin H (CDK7, Homo sapiens, UniProt P50613)

| SMILES | target | test | conditions | inhibition |
| --- | --- | --- | --- | --- |
| Cc1ccc(-n2nc(C(C)(C)C)cc2NC(=O)Nc2ccc(OCCN3CCOCC3)c3ccccc23)cc1 | CDK7 | enzyme activity | 10 µM | 17% |
| COc1cc(-c2cc(-c3ccc(N4CCNCC4)cc3)cnc2C)cc(OC)c1OC | CDK7 | enzyme activity | 1 µM | 2% |
| Cc1ccc(Nc2nccc(N(C)c3ccc4c(C)n(C)nc4c3)n2)cc1S(N)(=O)=O | CDK7 with cyclin H | enzyme activity | 10 µM | 34% |
| c1ccc(CNc2nc(N3CCOc4ccccc43)nc3c2CCCC3)cc1 | CDK7 | target engagement in cells, chemoproteomics | 20 mM | -1.7% |
| COC(=O)[C@H]1[C@H]2C[C@@H]3c4[nH]c5cc(OC)ccc5c4CCN3C[C@H]2C[C@@H](OC(=O)c2cc(OC)c(OC)c(OC)c2)[C@@H]1OC | CDK7 with cyclin H | enzyme activity, ADP detection | 10 µM | -37.8% |
| C=CC(=O)Nc1cc(Nc2nccc(Nc3cc(Cl)c(F)cc3C(C)(C)O)n2)c(OC)cc1N1CC[C@@H](N(C)C)C1 | CDK7 with cyclin H | enzyme activity | 1 µM | 14% |
| COC1=C(OC)C(=O)C(C/C=C(\C)CC/C=C(\C)CC/C=C(\C)CC/C=C(\C)CC/C=C(\C)CC/C=C(\C)CC/C=C(\C)CC/C=C(\C)CC/C=C(\C)CCC=C(C)C)=C(C)C1=O | CDK7 with cyclin H | enzyme activity, ADP detection | 10 µM | 6.6% |
| COc1cccc2c(NCc3ccccc3)nc(-n3c(N)nc4ccccc43)nc12 | CDK7 | target engagement in cells, chemoproteomics | 20 mM | 2.5% |
| O=C(O)c1cc(O)c(O)c(O)c1 | CDK7 with cyclin H | enzyme activity, ADP detection | 10 µM | -3% |
| Cn1cnc(Br)c1C1=CN(c2ncnc3[nH]cnc23)CCS1 | CDK7 | enzyme activity, radiometric | 50 nM | 21.6% |
